Publication PMC7288582 (ACS Omega, 2020)

How the values were obtained:
[1] = DPPH radical scavenging assay; settings: antioxidant activity
In short: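 Test material was polyphenolic-rich plant extracts from pressurized 50% ethanol extraction at 80 °C, microfiltration at 0.45 μm, then nanofiltration on a 200–300 Da polyamide membrane. A modified literature method was used: graded concentrations of extract or standard were mixed with methanolic DPPH solution and absorbance was read at 519 nm. Data were reported as mean ± standard deviation (n = 3).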

[2] = biological target: T1, α-amylase from hog pancreas (Sus scrofa, UniProt P00690); assay: biochemical
T1 sequence (P00690 16-511): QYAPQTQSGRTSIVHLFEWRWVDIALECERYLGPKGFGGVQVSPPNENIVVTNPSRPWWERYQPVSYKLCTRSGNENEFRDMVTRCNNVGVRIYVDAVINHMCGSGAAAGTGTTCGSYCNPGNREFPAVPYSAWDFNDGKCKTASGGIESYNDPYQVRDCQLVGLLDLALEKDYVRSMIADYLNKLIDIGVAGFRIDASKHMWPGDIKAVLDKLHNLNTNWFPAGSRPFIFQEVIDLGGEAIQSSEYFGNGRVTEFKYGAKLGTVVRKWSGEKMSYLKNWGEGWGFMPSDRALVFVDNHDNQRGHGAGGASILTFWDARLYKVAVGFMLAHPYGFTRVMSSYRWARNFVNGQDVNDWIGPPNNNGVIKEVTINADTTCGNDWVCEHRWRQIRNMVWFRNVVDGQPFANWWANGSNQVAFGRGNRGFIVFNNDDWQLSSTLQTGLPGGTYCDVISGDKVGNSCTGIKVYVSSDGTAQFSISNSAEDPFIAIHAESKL

LOX = biological target: T2, LOX (Glycine max, UniProt P08170); assay: LOX inhibition, spectrophotometric assay; type: biochemical
T2 sequence (P08170 1-839): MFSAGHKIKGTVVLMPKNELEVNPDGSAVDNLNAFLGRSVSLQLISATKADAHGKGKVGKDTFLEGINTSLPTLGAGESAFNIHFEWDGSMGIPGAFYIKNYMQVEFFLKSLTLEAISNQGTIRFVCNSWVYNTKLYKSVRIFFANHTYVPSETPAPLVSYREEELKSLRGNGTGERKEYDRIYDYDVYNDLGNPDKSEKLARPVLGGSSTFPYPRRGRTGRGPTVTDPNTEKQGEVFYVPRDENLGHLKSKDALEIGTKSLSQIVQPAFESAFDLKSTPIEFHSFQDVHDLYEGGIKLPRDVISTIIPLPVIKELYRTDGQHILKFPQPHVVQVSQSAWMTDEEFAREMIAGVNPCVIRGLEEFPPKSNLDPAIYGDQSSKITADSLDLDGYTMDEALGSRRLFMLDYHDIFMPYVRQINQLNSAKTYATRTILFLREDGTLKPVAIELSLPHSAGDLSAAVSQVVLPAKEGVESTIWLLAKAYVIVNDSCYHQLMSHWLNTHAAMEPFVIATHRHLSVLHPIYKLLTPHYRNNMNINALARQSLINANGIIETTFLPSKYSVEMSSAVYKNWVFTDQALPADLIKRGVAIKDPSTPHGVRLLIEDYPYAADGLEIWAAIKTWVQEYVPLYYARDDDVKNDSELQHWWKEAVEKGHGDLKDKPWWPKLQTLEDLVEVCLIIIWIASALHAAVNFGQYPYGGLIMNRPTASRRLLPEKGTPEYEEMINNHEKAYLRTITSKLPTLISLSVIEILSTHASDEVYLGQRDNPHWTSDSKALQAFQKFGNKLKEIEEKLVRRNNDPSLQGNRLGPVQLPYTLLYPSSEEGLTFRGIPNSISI

[3] = biological target: α-glucosidase from Saccharomyces cerevisiae (Saccharomyces cerevisiae, UniProt P53341); assay: α-Glucosidase inhibition assay; type: biochemical
Chain of α-glucosidase from Saccharomyces cerevisiae (P53341 whole entry): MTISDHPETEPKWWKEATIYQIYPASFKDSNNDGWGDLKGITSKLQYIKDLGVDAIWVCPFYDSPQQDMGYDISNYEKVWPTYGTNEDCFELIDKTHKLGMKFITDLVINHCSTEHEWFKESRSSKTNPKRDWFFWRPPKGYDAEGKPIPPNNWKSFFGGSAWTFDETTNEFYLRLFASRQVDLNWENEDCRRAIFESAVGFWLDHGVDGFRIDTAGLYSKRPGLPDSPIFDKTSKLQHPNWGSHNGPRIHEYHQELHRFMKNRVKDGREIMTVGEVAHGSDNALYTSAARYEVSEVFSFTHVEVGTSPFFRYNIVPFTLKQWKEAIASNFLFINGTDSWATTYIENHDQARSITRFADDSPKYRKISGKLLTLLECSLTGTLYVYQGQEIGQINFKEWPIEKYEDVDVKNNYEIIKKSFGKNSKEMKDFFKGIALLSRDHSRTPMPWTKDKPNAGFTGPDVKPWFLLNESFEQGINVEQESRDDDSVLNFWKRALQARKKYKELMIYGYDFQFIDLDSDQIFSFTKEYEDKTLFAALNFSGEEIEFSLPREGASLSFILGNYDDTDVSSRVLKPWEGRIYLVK

## O=C1O[C@H]([C@@H](O)CO)C(O)=C1O [ascorbic acid (vitamin C), ascorbic acid]
[1]
  DPPH, EC50: 3.6 ± 0.2 µg/mL

## O=C(/C=C/c1ccc(O)c(O)c1)O[C@@H]1C[C@](O)(C(=O)O)C[C@@H](O)[C@H]1O [chlorogenic acid]
[2]
  IC50: 5.19 µM
LOX
  IC50: 230 µM

## O=c1c(O[C@@H]2O[C@H](CO)[C@@H](O)[C@H](O)[C@H]2O)c(-c2ccc(O)c(O)c2)oc2cc(O)cc(O)c12 [isoquercitrin, quercetin-3-β-qlucoside]
[2]
  IC50: 20.8 µM
[3]
  IC50: 16.8 µM
LOX
  IC50: 212 µM

## O=c1cc(-c2ccc(O)c(O)c2)oc2cc(O)cc(O)c12 [luteolin]
[2]
  IC50: 68.2 µM
[3]
  IC50: 100 µM
LOX
  IC50: 109 µM

## O=C(/C=C/c1ccc(O)c(O)c1)O[C@H](Cc1ccc(O)c(O)c1)C(=O)O [rosmarinic acid]
[2]
  IC50: 2.55 µM
[3]
  IC50: 12 µM
LOX
  IC50: 306 µM

## C[C@@H]1O[C@@H](OC[C@H]2O[C@@H](Oc3c(-c4ccc(O)c(O)c4)oc4cc(O)cc(O)c4c3=O)[C@H](O)[C@@H](O)[C@@H]2O)[C@H](O)[C@H](O)[C@H]1O [rutin]
[2]
  IC50: 18.7 µM
[3]
  IC50: 10.8 µM
LOX
  IC50: 75.8 µM
